Test results taken from ChEMBL document CHEMBL4680108, “Ancistrolikokine E, a 5,8'-Coupled Naphthylisoquinoline Alkaloid, Eliminates the Tolerance of Cancer Cells to Nutrition Starvation by Inhibition of the Akt/mTOR/Autophagy Signaling Pathway” (2018).

Test system: PANC-1
Assay: Anti-austerity activity against nutrient-deprived human PANC-1 cells assessed as cell death incubated for 24 hrs by WST-8 assay
Type: functional
In short: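 Human PANC-1 pancreatic cancer cells tested in parallel in nutrient-deprived medium (NDM) and in nutrient-rich DMEM. PC50 is the concentration that kills 50% of cells in NDM without toxicity in DMEM.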

Work on `COc1cc(C[C@H]2C(=O)OC[C@@H]2Cc2ccc(OC)c(OC)c2)ccc1O` [ARCTIGENIN] yielded a PC50 of 0.83 µM.
